Source: ChEMBL document CHEMBL3259718, “Identifying structural determinants of potency for analogs of apelin-13: integration of C-terminal truncation with structure-activity” (Bioorg Med Chem, 2014)
Structures can show the parent of a compound that is named as a salt. Square brackets hold non-standard residues; d marks the D form. Peptide text beside a SMILES is read from it. * marks the point of attachment. hPhe = N[C@@H](CCc1ccccc1)C(=O)O; Nle = CCCC[C@H](N)C(=O)O; Aoc = NCCCCCCCC(=O)O; Tfa = O=C(C(F)(F)F)*

Legend:
[1] = Retention time of the compound by HPLC analysis; type: physicochemical
Outline: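 Analytical reverse-phase HPLC on a peptide C18 column with a 5–45% acetonitrile gradient over 30 min. Identity was confirmed by ESI-MS mass.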

Apelin receptor = target: T1, Apelin receptor (Homo sapiens, UniProt P35414); assay: Agonist activity at APJ receptor (unknown origin) expressed in CHO cells co-expressing with Calphaq16 assessed as calcium mobilization; type: functional, cell-based
T1 sequence (P35414 whole entry): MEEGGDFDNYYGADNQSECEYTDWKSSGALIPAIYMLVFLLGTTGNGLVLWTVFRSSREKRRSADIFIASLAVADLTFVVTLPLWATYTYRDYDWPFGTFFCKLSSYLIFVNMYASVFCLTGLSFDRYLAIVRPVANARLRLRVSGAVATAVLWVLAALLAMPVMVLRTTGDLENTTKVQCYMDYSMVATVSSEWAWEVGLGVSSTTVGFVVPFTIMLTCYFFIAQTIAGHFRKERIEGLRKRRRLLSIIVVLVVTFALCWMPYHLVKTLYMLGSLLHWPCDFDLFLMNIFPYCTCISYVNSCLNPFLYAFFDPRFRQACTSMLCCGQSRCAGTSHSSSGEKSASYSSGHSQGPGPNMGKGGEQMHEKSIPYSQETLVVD

[2] = Half life in rat plasma at pH 7.4 by LC-MS/MS analysis; type: ADME, cell-free
Outline: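 Peptide incubated in rat plasma adjusted to pH 7.4 at 37 °C, with DMSO kept below 2.5%. Reactions were stopped with acetonitrile at 0, 2, 5, 15, 30 and 60 min and clarified by centrifugation. Parent remaining was quantified by UPLC-MS/MS using MRM.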

Plasma [3] = assay: Drug metabolism in rat plasma assessed as Ac-R-P-Nle-L-A after 15 to 25 mins by ESI-MS analysis; type: ADME, cell-free
Outline: (§1)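 Peptide incubated in rat serum, with aliquots taken over a time course. Samples were run on reverse-phase capillary C18 nano-LC, with mobile phase B rising linearly from 10% to 60% over 55 min at 450 nl/min. Detection was positive-ion nano-ESI Orbitrap MS in data-dependent mode (1 FTMS plus 3 IT-MS/MS cycles, resolution 7500). Fragments were assigned from [M+H]+ masses using peptide ladder predictions.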

Plasma [4] = assay: Drug metabolism in rat plasma assessed as Ac-R-P-Nle after 15 to 25 mins by ESI-MS analysis; type: ADME, cell-free; outline: as §1

Compound	Retention_time [1] [min]	EC50 (Apelin receptor; read-out: EC50) [nM]	further results
CSCC[C@H](NC(=O)[C@@H]1CCCN1C(=O)CNC(=O)[C@H](CCCCN)NC(=O)[C@H](Cc1cnc[nH]1)NC(=O)[C@H](CO)NC(=O)[C@H](CC(C)C)NC(=O)[C@H](CCCNC(=N)N)NC(=O)[C@@H]1CCCN1C(=O)[C@H](CCCNC(=N)N)NC(=O)[C@@H]1CCC(=O)N1)C(=O)N1CCC[C@H]1C(=O)N[C@@H](Cc1ccccc1)C(=O)O	17.44	–	–
CC(=O)N[C@@H](CCCNC(=N)N)C(=O)N1CCC[C@H]1C(=O)N[C@@H](CCCCN)C(=O)N[C@@H](CC(C)C)C(=O)N[C@@H](C)C(=O)N[C@@H](C)C(=O)N[C@@H](CCCCN)C(=O)NCC(=O)N1CCC[C@@H]1C(=O)N[C@@H](CC(C)C)C(N)=O	13.25	–	EC50 (Apelin receptor; cho, read-out: EC50): 1.7 nM
CC(=O)N[C@@H](CCCCNC(=O)C(F)(F)F)C(=O)N1CCC[C@H]1C(=O)N[C@@H](CCCNC(=N)N)C(=O)N[C@@H](CC(C)C)C(=O)N[C@@H](C)C(=O)N[C@@H](C)C(=O)N[C@@H](CCCCN)C(=O)NCC(=O)N1CCC[C@H]1C(=O)N[C@@H](CC(C)C)C(N)=O (Ac-K(Tfa)PRLAAKGPL-NH2)	17.23	> 3000	–
CC(=O)N[C@@H](CCCNC(=N)N)C(=O)N1CCC[C@H]1C(=O)NCCCCCCCC(=O)N[C@@H](CC(C)C)C(=O)N[C@@H](C)C(=O)N[C@@H](C)C(=O)N[C@@H](C)C(=O)NCC(=O)N1CCC[C@H]1C(=O)N[C@@H](CC(C)C)C(N)=O (Ac-RP[Aoc]LAAAGPL-NH2)	22	> 3000	–
Ac-APRLSHKGPL-NH2	13.2	1380	–
Ac-KGPMPF-OH	–	–	EC50 (Apelin receptor; read-out: pEC50 (converted)): > 31600 nM
Ac-LSHKGPMPF-OH	–	–	EC50 (Apelin receptor; read-out: pEC50 (converted)): > 31600 nM
Ac-RPRAAAKGPL-NH2	11.33	936	–
H-QRPRLS-NH2	15.93	> 3000	–
H-QRPRLSH-NH2	13.49	> 3000	–
H-QRPRLSHK-NH2	12.94	> 3000	–
H-QRPRLSHKG-NH2	–	> 3000	–
H-QRPRLSHKGP-NH2	–	2350	–

Continued by falling EC50 (Apelin receptor; read-out: EC50), values first:

Retention_time [1] [min]	EC50 (Apelin receptor; read-out: EC50) [nM]	Compound	further results
10.84	691	Ac-RPRLSHKGPV-NH2	–
14.93	637	Ac-RPRLAAAGPL-NH2	–
19.43	539	CCCC[C@H](NC(=O)[C@@H]1CCCN1C(=O)[C@H](CCCNC(=N)N)NC(C)=O)C(=O)NCCCCCCCC(=O)N[C@@H](C)C(=O)N[C@@H](C)C(=O)N[C@@H](CCCCN)C(=O)NCC(=O)N1CCC[C@H]1C(=O)N[C@@H](CC(C)C)C(N)=O (Ac-RP[Nle][Aoc]AAKGPL-NH2)	–
13.08	494	Ac-KPRLAAKGPL-NH2	–
12.37	237	Ac-RPRLAAKGAL-NH2	–
18.37	73	CCCC[C@H](NC(=O)[C@@H]1CCCN1C(=O)[C@H](CCCNC(=N)N)NC(C)=O)C(=O)N[C@@H](CCc1ccccc1)C(=O)N[C@@H](C)C(=O)N[C@@H](C)C(=O)N[C@@H](CCCCN)C(=O)NCC(=O)N1CCC[C@H]1C(=O)N[C@@H](CC(C)C)C(N)=O (Ac-RP[Nle][hPhe]AAKGPL-NH2)	–
13.91	44	Ac-RPKFAAKGPL-NH2	–
16.79	33	CCCC[C@H](NC(=O)[C@H](C)NC(=O)[C@H](C)NC(=O)[C@H](CC(C)C)NC(=O)[C@H](CCCC)NC(=O)[C@@H]1CCCN1C(=O)[C@H](CCCNC(=N)N)NC(C)=O)C(=O)NCC(=O)N1CCC[C@H]1C(=O)N[C@@H](CC(C)C)C(N)=O (Ac-RP[Nle]LAA[Nle]GPL-NH2)	half-life [2]: 2 min; Drug metabolism (Plasma [3]): metabolite_detected; Drug metabolism (Plasma [4]): metabolite_detected
13.23	31	Ac-RARLAAKGPL-NH2	–
14.15	8.9	Ac-RPALAAKGPL-NH2	–
13.43	4.7	Ac-RPRLSHKGPF-NH2	–
11.47	4.4	Ac-RPRLSHKGPM-NH2	–
16.64	3.2	CCCC[C@H](NC(=O)[C@@H]1CCCN1C(=O)[C@H](CCCNC(=N)N)NC(C)=O)C(=O)N[C@@H](CC(C)C)C(=O)N[C@@H](C)C(=O)N[C@@H](C)C(=O)N[C@@H](CCCCN)C(=O)NCC(=O)N1CCC[C@H]1C(=O)N[C@@H](CC(C)C)C(N)=O (Ac-RP[Nle]LAAKGPL-NH2)	–
17.64	2.2	CCCC[C@H](NC(=O)[C@H](C)NC(=O)[C@H](C)NC(=O)[C@H](CC(C)C)NC(=O)[C@H](CCCCN)NC(=O)[C@@H]1CCCN1C(=O)[C@H](CCCNC(=N)N)NC(C)=O)C(=O)NCC(=O)N1CCC[C@H]1C(=O)N[C@@H](CC(C)C)C(N)=O (Ac-RPKLAA[Nle]GPL-NH2)	–
12.43	1.9	Ac-RPRLSHKGPL-NH2	–
13.64	1.1	Ac-RPRLAAKGPL-NH2	–
